From ChEMBL document CHEMBL1153207, “Continued exploration of the triazolopyridine scaffold as a platform for p38 MAP kinase inhibition” (Bioorg Med Chem Lett, 2010)

Experiments:
[1] = Metabolic stability in rat liver microsomes at 2 uM; format: ADME, Microsome; details: read-out: Stability
[2] = Metabolic stability in human liver microsomes at 2 uM; format: ADME, Microsome; details: read-out: Stability
[3] = system: Rattus norvegicus; experiment: Inhibition of LPS-stimulated TNFalpha release Lewis rat at 5 mg/kg after 4 hrs by ELISA; format: functional
Method in brief: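 Male Lewis rats were pre-dosed with compound at set times before an iv lipopolysaccharide challenge. Blood was taken 1.5 h after challenge and TNF-α levels were measured by ELISA.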

[4] = molecular target: Mitogen-activated protein kinase 14 (Homo sapiens, UniProt Q16539); experiment: Inhibition of p38 alpha
Mitogen-activated protein kinase 14, sequence (Q16539 whole entry): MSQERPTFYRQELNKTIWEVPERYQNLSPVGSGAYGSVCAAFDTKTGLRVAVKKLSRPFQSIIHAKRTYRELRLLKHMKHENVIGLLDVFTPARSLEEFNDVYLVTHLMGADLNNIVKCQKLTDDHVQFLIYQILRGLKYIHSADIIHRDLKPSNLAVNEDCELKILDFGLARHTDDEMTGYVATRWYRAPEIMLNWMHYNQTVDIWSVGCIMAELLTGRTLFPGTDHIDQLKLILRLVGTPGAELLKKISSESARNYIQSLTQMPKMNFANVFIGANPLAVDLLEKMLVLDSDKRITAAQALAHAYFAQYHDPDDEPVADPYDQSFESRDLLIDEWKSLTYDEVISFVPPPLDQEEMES

SMILES | remaining at 2 µM [1] | remaining at 2 µM [2] | IC50 [4] | inhibition in vivo at 5 mg/kg [3]
CC(C)c1nnc2ccc(Sc3ccc(Br)cc3C(F)(F)F)cn12 | – | – | > 10000 nM | –
CC(C)c1nnc2ccc(Sc3ccc(F)cc3C(F)(F)F)cn12 | – | – | > 10000 nM | –
O=C(O)c1ccc(-c2nnc3ccc(Sc4ccc(F)cc4F)cn23)cc1 | – | – | 1170 nM | –
Fc1ccc(Sc2ccc3nnc(-c4ccc(F)cc4F)n3c2)c(F)c1 | – | – | 7.2 nM | –
CC(C)c1nnc2ccc(C(=O)Cc3cc(F)cc(F)c3)cn12 | – | – | 7370 nM | –
Fc1ccc(Sc2ccc3nnc(C4CCNCC4)n3c2)c(F)c1 | – | – | 3770 nM | –
CC(C)c1nnc2ccc(C(=O)Nc3cc(F)cc(F)c3)cn12 | – | – | > 10000 nM | –
COC(=O)c1ccc(-c2nnc3ccc(Sc4ccc(F)cc4F)cn23)cc1 | – | – | 322 nM | –

More lines, main results first:

remaining at 2 µM [1] | remaining at 2 µM [2] | IC50 [4] | SMILES | inhibition in vivo at 5 mg/kg [3]
46% | 89% | – | CC(C)c1nnc2ccc(Sc3ccc(F)cc3F)cn12 | 61%
– | – | 8240 nM | CC(C)c1nnc2ccc(Sc3ccc(Cl)cc3Cl)cn12 | –
100% | 100% | – | CC(C)c1nnc2ccc([S+]([O-])c3ccc(F)cc3F)cn12 (centres undefined) | –
23% | 65% | – | CC(C)c1nnc2ccc(Sc3ccc(F)cc3F)c(Cl)n12 | –
9% | 24% | – | CC(C)c1nnc2cc(Cl)c(Sc3ccc(F)cc3F)c(Br)n12 | –
20% | 39% | – | CC(C)c1nnc2cc(Cl)c(Sc3ccc(F)cc3F)c(Cl)n12 | –
54% | 53% | 85 nM | CC(C)c1nnc2ccc(CCc3ccc(F)cc3F)cn12 | –
37% | 71% | – | CC(C)c1nnc2cc(Cl)c(Sc3ccc(F)cc3F)cn12 | –
– | – | > 10000 nM | CC(C)c1nnc2ccc(S(=O)(=O)c3ccc(F)cc3F)cn12 | –
88% | 74% | 1050 nM | CC(C)c1nnc2ccc(C(=O)c3ccc(F)cc3F)cn12 | –
